ChEMBL document CHEMBL1125251, “4'-Hydroxy-3-methoxyflavones with potent antipicornavirus activity” (J Med Chem, 1991)
Values after ≈ are worked out from the molar mass of the structure shown.

Legend:
[1] = system: Enterovirus C; assay: The ratio of the poliovirus viral titer of the virus control (reduction factor) to the viral titer in the presence of the maximal non-toxic dose (RF MNTD); format: functional
Outline: (§1)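 Poliovirus type 1 Brunhilde 1A/S3 in Vero monolayers. Serial 10-fold virus dilutions adsorbed 1 h at 37 °C, then serial 2-fold compound dilutions were added. Incubated at 37 °C and scored for CPE by light microscopy, with a 3-day readout. Titer reduction is control/treated TCD50/mL. ED99 is the minimum concentration inhibiting 99% of virus. Virus, cell and compound controls were included.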

[2] = system: Enterovirus C; assay: Minimum drug concentration at which 99% of the polio virus is inhibited; format: functional; outline: as §1
[3] = system: Enterovirus C; assay: Maximal non-toxic dose (MNTD) that shows antiviral activity.; format: functional
Outline: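 End-point titration. Poliovirus type 1 Brunhilde was run in Vero cells at 37 °C with a 3-day read. Rhinovirus 15 was run in human skin fibroblasts at 33 °C with a 7-day read. Monolayers got serial 10-fold virus dilutions and adsorbed 1 h at 37 °C, then serial 2-fold compound dilutions (DMSO stock in maintenance medium). CPE was read by light microscopy. RF = control titer (TCD50/mL) / titer at maximal nontoxic dose.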

[4] = Cytotoxic dose at which 50% growth of normal cells is inhibited; format: cell-based; conditions: chlorocebus sabaeus, Vero cells; read-out: CyD50
Outline: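 Cell-growth cytotoxicity in Vero cells or human skin fibroblasts. Serial 2-fold dilutions in M-199 with 6% newborn calf serum were added in quadruplicate to 10⁶ cells and held 6 days at 37 °C. Cells were trypsinized, counted and reseeded with compound, repeated five times. Generation time was calculated per concentration. CyD50 = lowest concentration at least doubling generation time versus untreated cells.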

[5] = system: Human rhinovirus sp.; assay: Cytotoxic dose at which 50% growth of normal cells is inhibited against rhino virus infection.; format: functional
Outline: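 Human skin fibroblasts, 10⁶ cells per flask, given serial 2-fold dilutions in quadruplicate in M-199 with 6% newborn calf serum and held 6 days at 37 °C. Cells were trypsinized, counted in a chamber and reseeded with compound over five repeat cycles. CyD50 = lowest concentration at least doubling cell generation time relative to untreated control.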

[6] = system: Enterovirus C; assay: Minimal dose which produces titer reduction at 10 ug/mL (mD RF10e3); format: functional
[7] = Therapeutic Index measured as the ratio of CyD50(polio) / ED99(polio) values; format: organism-based; conditions: enterovirus c; read-out: Therapeutic index 99
Outline: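 TI99 = CyD50/ED99 for poliovirus. ED99 came from end-point titration in Vero cells at 37 °C over 3 days. CyD50 came from Vero cell growth: 10⁶ cells were given serial 2-fold compound dilutions in quadruplicate for 6 days at 37 °C, then trypsinized, counted and reseeded, repeated five times. Generation time was calculated per concentration.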

[8] = system: Human rhinovirus sp.; assay: Minimum drug concentration at which 99% of the rhino virus is inhibited.; format: functional
Outline: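 End-point titration with rhinovirus type 15 on human skin fibroblast monolayers. Cells were infected with serial 10-fold virus dilutions and allowed 1 h adsorption at 37 °C. Serial 2-fold compound dilutions were then added and plates incubated at 33 °C. CPE was read daily by light microscopy for at least 1 week, titres as TCD50/mL. ED99 = minimum concentration inhibiting 99% of virus.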

Structure (SMILES) | Reduction factor [1] | ED99 [2] | Max non-toxic dose [3] | CC50 [4] | CyD50 [5] | Minimal dose [6] | selectivity ratio [7] | ED99 [8]
COc1c(-c2ccc(Cl)cc2)oc2cc(C)ccc2c1=O | 1 | <1000 µg/mL | 25 µg/mL | 100 µg/mL (≈ 333 µM) |  |  |  | 
COc1c(-c2ccc(O)cc2)oc2ccc(Cl)cc2c1=O |  | 6 µg/mL | 100 µg/mL | 100 µg/mL (≈ 330 µM) | 100 µg/mL | 1.5 µg/mL | 16.7 | <1000 µg/mL
COc1cc(O)c2c(=O)c(OC)c(-c3ccc(OC)c(OC)c3)oc2c1 [RETUSIN] | 1 |  | >50 µg/mL |  |  |  |  | 
COc1c(-c2ccc(O)cc2)oc2cc(F)ccc2c1=O | 1000 | 10 µg/mL | 10 µg/mL | 25 µg/mL (≈ 87.3 µM) |  |  | 2.5 | 
COc1c(-c2ccc(OC(C)=O)c(OC(C)=O)c2)oc2cc(OC(C)=O)cc(OC(C)=O)c2c1=O | 1000000 |  | >50 µg/mL |  |  | 2 µg/mL |  | 
COc1ccc(-c2oc3cc(OC)cc(O)c3c(=O)c2OC)cc1 | 1 |  | >50 µg/mL |  |  |  |  | 
Cc1ccc2c(=O)c(C)c(-c3ccc(O)cc3)oc2c1 |  |  |  | 100 µg/mL (≈ 376 µM) | 100 µg/mL |  |  | 25 µg/mL
COc1c(O)cc2oc(-c3ccc(O)cc3)c(OC)c(=O)c2c1O [3,6-DIMETHOXY KAEMPFEROL] | 100000 | 0.5 µg/mL | 20 µg/mL | 25 µg/mL (≈ 75.7 µM) |  | 1 µg/mL | 50 | 
COc1c(-c2ccc(O)cc2)oc2cc(O)cc(O)c2c1=O [ISOKAEMPFERIDE] | 1000000 | 0.2 µg/mL | 10 µg/mL | 10 µg/mL (≈ 33.3 µM) |  | 0.25 µg/mL | 50 | 
COc1c(-c2ccc(O)cc2)oc2ccccc2c1=O | 100000 | 6 µg/mL | 15 µg/mL | 10 µg/mL (≈ 37.3 µM) |  | 6 µg/mL | 1.7 | 
COc1ccc(-c2oc3c(OC)c(OC)cc(O)c3c(=O)c2OC)cc1 |  |  | 7.5 µg/mL |  |  |  |  | 
COc1c(-c2ccc(O)cc2)oc2c(C)cc(Cl)cc2c1=O | 1 | >50 µg/mL | 25 µg/mL | 50 µg/mL (≈ 158 µM) |  |  | < 1 | 
COc1ccc(-c2oc3c(OC)c(O)cc(O)c3c(=O)c2OC)cc1 | 1 |  | >10 µg/mL |  |  |  |  | 
COc1c(-c2ccc(O)cc2)oc2cc(C(C)C)ccc2c1=O |  |  | 25 µg/mL |  |  |  |  | 
COc1ccc(-c2oc3ccc(OC)cc3c(=O)c2OC)cc1 |  |  | 50 µg/mL | 100 µg/mL (≈ 320 µM) | 100 µg/mL |  | 2 | 50 µg/mL
COc1ccc(-c2oc3cccc(OC)c3c(=O)c2OC)cc1 | 1 |  | 100 µg/mL |  |  |  |  | 
COc1ccc(-c2oc3cc(O)cc(O)c3c(=O)c2OC)cc1 [ERMANIN] |  | 5 µg/mL | 10 µg/mL | 50 µg/mL (≈ 159 µM) |  | 5 µg/mL | 10 | 

Structure (SMILES) | Reduction factor [1] | ED99 [2] | Max non-toxic dose [3] | CC50 [4] | CyD50 [5] | Minimal dose [6] | selectivity ratio [7] | ED99 [8]
COc1ccc(-c2oc3cc(O)cc(O)c3c(=O)c2OC)cc1OC |  |  | 50 µg/mL |  |  | 2.5 µg/mL |  | 
COc1c(-c2ccc(O)cc2)oc2ccc(C)cc2c1=O |  | 5 µg/mL | 12 µg/mL | 75 µg/mL (≈ 266 µM) | 75 µg/mL |  | 15 | <1000 µg/mL
COc1cc(O)c2c(=O)c(OC)c(-c3ccc(O)c(O)c3)oc2c1 | 1000000 | 0.3 µg/mL | 10 µg/mL | 10 µg/mL (≈ 30.3 µM) |  | 0.5 µg/mL | 33.3 | 
COc1ccc(-c2oc3cc(OC)c(OC)cc3c(=O)c2OC)cc1OC | 10000 |  | 50 µg/mL |  |  | 50 µg/mL |  | 
Cc1ccc2c(=O)c(N)c(-c3ccc(O)cc3)oc2c1 |  |  |  | 10 µg/mL (≈ 37.4 µM) |  |  |  | 
COc1cc(O)c2c(=O)c(OC)c(-c3ccc(O)c(OC)c3)oc2c1 [PACHYPODOL] | 1000000 | 2.5 µg/mL | 20 µg/mL | 25 µg/mL (≈ 72.6 µM) |  | 0.5 µg/mL | 10 | 
COc1ccc(-c2oc3cc(O)c(OC)c(O)c3c(=O)c2OC)cc1 [SANTIN] | 1 |  | 100 µg/mL |  |  |  |  | 
Cc1ccc2c(=O)c(Cl)c(-c3ccc(O)cc3)oc2c1 |  |  |  | 50 µg/mL (≈ 174 µM) | 50 µg/mL |  |  | 20 µg/mL
COc1ccc(-c2oc3c(OC)c(OC)c(OC)c(OC)c3c(=O)c2OC)cc1OC [3,5,6,7,8,3',4'-HEPTAMETHOXYFLAVONE] | 100000 |  | 50 µg/mL |  |  | 25 µg/mL |  | 
COc1c(-c2ccc(O)c(O)c2)oc2c(OC)c(O)cc(O)c2c1=O | 1000000 | 1.5 µg/mL | 20 µg/mL | 10 µg/mL (≈ 28.9 µM) |  | 2 µg/mL | 6.6 | 
COc1c(-c2ccc(O)cc2)oc2cc(Br)ccc2c1=O | 10 | >30 µg/mL | 30 µg/mL | 30 µg/mL (≈ 86.4 µM) |  |  | < 1 | 
COc1c(-c2ccc(O)cc2)oc2c(OC)cccc2c1=O | 1000000 | 20 µg/mL | 50 µg/mL | 25 µg/mL (≈ 83.8 µM) |  | 2.5 µg/mL | 1.25 | 
COc1ccc(-c2oc3cc(C)ccc3c(=O)c2OC)cc1 | 1 |  | 100 µg/mL |  |  |  |  | 
COc1ccc2oc(-c3ccc(O)cc3)c(OC)c(=O)c2c1 |  | 25 µg/mL | 50 µg/mL | 200 µg/mL (≈ 670 µM) |  |  | 8 | 
COc1ccc(-c2oc3ccc(O)cc3c(=O)c2OC)cc1 | 1 |  | 100 µg/mL |  |  |  |  | 
COc1ccc(-c2oc3c(OC)c(OC)c(OC)c(O)c3c(=O)c2OC)cc1OC | 10000 |  | 50 µg/mL |  |  | 50 µg/mL |  | 
COc1c(-c2ccc(O)c(O)c2)oc2cc(O)cc(O)c2c1=O [3-O-METHYLQUERCETIN] | 1000000 | 0.3 µg/mL | 20 µg/mL | 5 µg/mL (≈ 15.8 µM) |  | 0.5 µg/mL | 16.7 | 
